This is an account of results in PubChem BioAssay AID488910 (Broad Institute, 2010).

Each structure is given as a SMILES string. Hit rate of the full screen: of about 20,000 compounds, about 25 (0.1%) were called active. Only a selection was taken, and actives are over-represented in it overall. A number with no mark means an inactive call.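 How the source made its calls: active means mean replicate protection from cytokine-induced ATP loss at least 50% and at least 75% of replicates each reaching 50%; inconclusive means meets only one of the two criteria, mean or replicate share; inactive means fails both the mean and replicate share criteria.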

The nature of this test: protection of INS-1E cells from cytokine death, primary screen, ATP luminescence, single point (AID 488910). The conditions noted are these: INS-1E cytokine-induced death, 48 h, at 10 µM, hits give high values, normalised: neutral wells 0, positive control 100. The gist of the method:
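Material: INS-1E rat cells; Quantity: 8000 cells/well; Buffer or medium: phenol-red-free RPMI with 5% fetal bovine serum; Probe or stimulus: cytokine cocktail of IFN-γ, TNF-α and IL-1β; Compound dosing: single test concentration per compound, delivered by pin transfer; Incubation: 48 h co-treatment, 10 min post-lysis read; Signal: CellTiter-Glo luminescence.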
On to `C[C@H](CO)N1C[C@H](C)[C@H](CN(C)S(C)(=O)=O)Oc2c(NC(=O)c3ccc(-c4nccs4)cc3)cccc2C1=O`, for which the protection from cytokine-induced ATP loss was -1.51%.
The value for `COc1ccc(NC(=O)N(C)C[C@@H]2Oc3c(NS(=O)(=O)c4cn(C)cn4)cccc3C(=O)N([C@H](C)CO)C[C@@H]2C)cc1` was -3.57%.
The value for `C[C@H]1CN([C@@H](C)CO)C(=O)c2cc(NC(=O)Cn3cnnn3)ccc2O[C@@H]1CN(C)C(=O)Nc1ccccc1` was 2.24%.
The value for `Cc1ccc(S(=O)(=O)Nc2ccc3c(c2)CC(=O)N([C@H](C)CO)C[C@@H](C)[C@H](CN(C)S(=O)(=O)c2c(C)noc2C)O3)cc1` was 3.93%; that for `Cc1ccc(S(=O)(=O)Nc2ccc3c(c2)C(=O)N([C@H](C)CO)C[C@H](C)[C@@H](CN(C)C(=O)NC(C)C)OCCCC[C@@H](C)O3)cc1` was 12.2%; that for `C[C@@H]1CN([C@H](C)CO)C(=O)c2cc(NS(C)(=O)=O)ccc2O[C@@H]1CN(C)S(C)(=O)=O` was 6.6%.
Consider `C[C@@H]1CN([C@H](C)CO)C(=O)c2cccc(NS(=O)(=O)c3ccc(Cl)cc3)c2O[C@H]1CN(C)Cc1ccc(C(F)(F)F)cc1`, for which the protection from cytokine-induced ATP loss is 6.19%.
Then `CC(C)NC(=O)Nc1ccc2c(c1)C(=O)N([C@H](C)CO)C[C@H](C)[C@@H](CN(C)S(C)(=O)=O)OCCCC[C@@H](C)O2`, with 1.03%; and `Cc1noc(C)c1NC(=O)Nc1ccc2c(c1)C(=O)N([C@H](C)CO)C[C@@H](C)[C@H](CN(C)Cc1ccncc1)O2`, with 3.35%; and `O=C(N/N=C/c1ccc(Oc2ccccc2)cc1)c1ccccn1`, with 4.62%.
For `C[C@@H]1CN([C@@H](C)CO)C(=O)Cc2cc(NS(=O)(=O)c3cccs3)ccc2O[C@@H]1CN(C)C(=O)Nc1ccc(C(F)(F)F)cc1`, the protection from cytokine-induced ATP loss was -9.39%.
As for `Cc1ccc(S(=O)(=O)N(C)C[C@H]2Oc3ccc(NC(=O)CCCCCC(=O)Nc4ccccc4N)cc3C(=O)N([C@H](C)CO)C[C@H]2C)cc1`, the protection from cytokine-induced ATP loss was -6.48%.
With `Cc1noc(C)c1S(=O)(=O)Nc1ccc2c(c1)C(=O)N([C@@H](C)CO)C[C@@H](C)[C@H](CN(C)Cc1ccc(-c3ccccc3)cc1)O2`, the protection from cytokine-induced ATP loss is -8.15%.
As for `Cc1noc(C)c1NC(=O)N(C)C[C@H]1Oc2ccc(NC(=O)C3CCCCC3)cc2CC(=O)N([C@@H](C)CO)C[C@H]1C`, the protection from cytokine-induced ATP loss is 4.09%.
On to `C[C@H]1CN([C@@H](C)CO)C(=O)c2cccc(NC(=O)Nc3ccc(F)cc3)c2O[C@H]1CN(C)S(=O)(=O)c1cn(C)cn1`, for which the protection from cytokine-induced ATP loss was 5.6%.
With `CN(C)CCCOc1ccc(/C=N/NC(=O)c2cccc(C(=O)NO)c2)cc1`, the protection from cytokine-induced ATP loss is -4.67%.
Then `C[C@H](CO)N1C[C@H](C)[C@@H](CN(C)Cc2ccc(C(=O)Nc3ccccc3N)cc2)Oc2c(NC(=O)C3CC3)cccc2C1=O`, with -6.93%; and `C[C@H](CO)N1C[C@H](C)[C@@H](CN(C)Cc2ccc3c(c2)OCO3)Oc2c(cccc2N(C)C)C1=O`, with -11%.
Then `C[C@@H]1CN([C@H](C)CO)C(=O)c2cccc(NC(=O)Nc3ccc4c(c3)OCO4)c2O[C@H]1CN(C)S(=O)(=O)c1ccc(Cl)cc1`, with -2.56%; and `C[C@H](CO)N1C[C@H](C)[C@H](CN(C)Cc2ccc3c(c2)OCO3)Oc2c(NC(=O)NC3CCCCC3)cccc2C1=O`, with -16.1%.
Then `Cc1noc(C)c1NC(=O)Nc1ccc2c(c1)C(=O)N([C@@H](C)CO)C[C@H](C)[C@@H](CN(C)C(=O)Nc1ccccc1)O2`, with -2.87%; and `C[C@H]1CN([C@@H](C)CO)C(=O)c2cccc(NC(=O)Nc3ccc(C(F)(F)F)cc3)c2O[C@@H]1CN(C)Cc1ccccc1`, with -19.3%; and `C[C@@H]1CN([C@@H](C)CO)C(=O)c2cc(NS(=O)(=O)c3cccs3)ccc2O[C@@H]1CN(C)S(=O)(=O)c1ccc(F)cc1`, with -0.641%.
With `Cc1noc(C)c1NC(=O)Nc1cccc2c1O[C@@H](CN(C)CC1CCCCC1)[C@H](C)CN([C@@H](C)CO)C2=O`, the protection from cytokine-induced ATP loss is -7.27%.
Then `Cc1noc(C)c1NC(=O)N(C)C[C@@H]1Oc2c(NC(=O)C3CCCCC3)cccc2C(=O)N([C@H](C)CO)C[C@@H]1C`, with 10.1%.
Consider `CNC[C@@H]1Oc2ccc(NS(=O)(=O)c3c(C)noc3C)cc2CC(=O)N([C@@H](C)CO)C[C@@H]1C`, for which the protection from cytokine-induced ATP loss is 0.843%.
Then `Cc1ccc(S(=O)(=O)N(C)C[C@@H]2Oc3c(NS(C)(=O)=O)cccc3C(=O)N([C@@H](C)CO)C[C@H]2C)cc1`, with -1.18%; and `Cc1ccc(S(=O)(=O)N(C)C[C@@H]2Oc3c(NC(=O)c4ccncc4)cccc3C(=O)N([C@@H](C)CO)C[C@@H]2C)cc1`, with 11.7%.
Then `C[C@@H]1CN([C@@H](C)CO)C(=O)c2cccc(NC(=O)Nc3ccccc3)c2O[C@H]1CN(C)Cc1ccccc1`, with -11.7%; and `C[C@@H]1CN([C@H](C)CO)C(=O)c2cccc(NS(=O)(=O)c3ccccc3)c2O[C@@H]1CN(C)Cc1ccc(C(=O)O)cc1`, with 2.31%.
Take `C[C@@H]1CCCCO[C@H](CN(C)S(=O)(=O)c2ccccc2)[C@@H](C)CN([C@H](C)CO)C(=O)c2cc(NC(=O)Nc3ccc(F)cc3)ccc2O1`: the protection from cytokine-induced ATP loss is -6.46%.
With `C[C@H](CO)N1C[C@H](C)[C@H](CN(C)C(=O)Nc2ccc(F)cc2)Oc2c(NC(=O)c3cnccn3)cccc2C1=O`, the protection from cytokine-induced ATP loss is 8.13%.
The value for `C[C@@H]1CN([C@H](C)CO)C(=O)Cc2cc(NC(=O)CCN3CCOCC3)ccc2O[C@@H]1CN(C)S(C)(=O)=O` was 3.88%; that for `Cc1noc(C)c1NC(=O)Nc1ccc2c(c1)C(=O)N([C@@H](C)CO)C[C@@H](C)[C@@H](CN(C)CC1CCCCC1)O2` was 3.33%.
Then `C[C@@H]1CN([C@@H](C)CO)C(=O)Cc2cc(NC(=O)Cn3cnnn3)ccc2O[C@@H]1CN(C)S(=O)(=O)c1cn(C)cn1`, with 10.1%; and `C[C@@H]1CN([C@@H](C)CO)C(=O)c2cccc(NS(=O)(=O)c3ccc(Cl)cc3)c2O[C@@H]1CN(C)Cc1ccccc1`, with -3.08%.
